Bioassay records as filed in PubChem BioAssay.
Most compounds without a hit are left out; they make up all but 4.6% or so of the library.
STAT1 act – STAT1 signaling activation; NIH 3T3 STAT1-luciferase reporter, IFN-gamma, luminescence; 100% = IFN-gamma alone, no compound; activation (% of control), % at 5.5 µM; 2.6% of 200,000 active; AID 932;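 active = activation above the screen-wide mean activation plus 3 SD, cut at about 130% in these data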
Mdm2 ligase inh – blocks human Mdm2 ubiquitin ligase activity. Q00987. cell-based MDM2 ubiquitination luciferase reporter, 2 h; 0 = plate control, 100 = twice control, blank-subtracted. signal enhancement, % at 5 µM. 0.11% of 210,000 active. AID 1230;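 active = signal enhancement of 30% or more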;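 note: luminescence tracks abundance of the self-degrading MDM2-luciferase fusion protein; higher signal means inhibition of MDM2 E3 ligase activity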
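Material: Stable MDM2–luciferase fusion reporter cells | Amount: 2000 cells seeded into each well | Dosing: One concentration, 5 µM, with 0.2% DMSO | Incubation: 4 h cell settling then 2 h compound exposure, 37 °C | Measured by: Luciferase luminescence | Read-out basis: % enhancement relative to plate controls after blank subtraction | Benchmarks: Control and blank well means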
NF-kB expr up – raises NF-kB expression in human neuronal cells. NF-kB reporter expression; stronger effect = higher value. fold change at 12.5 µM. 1.6% of 190,000 active. AID 1239; in the data active = fold change above about 3.3
Wee1 degr inh – inhibitors of human Wee1 degradation; P30291; HeLa Luc-Wee1K328M stability, luciferase luminescence; 100% = proteasome inhibitor MG132 effect; reporter increase, % at 5 µM; 1.2% of 220,000 active;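 active = activation above the mean of all tested compounds plus 3 SD, set per screening run, cut at about 8.8% in these data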;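 note: cells exposed to compound for 20 h before luminescence read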
Target sequence (P30291 whole entry K328M): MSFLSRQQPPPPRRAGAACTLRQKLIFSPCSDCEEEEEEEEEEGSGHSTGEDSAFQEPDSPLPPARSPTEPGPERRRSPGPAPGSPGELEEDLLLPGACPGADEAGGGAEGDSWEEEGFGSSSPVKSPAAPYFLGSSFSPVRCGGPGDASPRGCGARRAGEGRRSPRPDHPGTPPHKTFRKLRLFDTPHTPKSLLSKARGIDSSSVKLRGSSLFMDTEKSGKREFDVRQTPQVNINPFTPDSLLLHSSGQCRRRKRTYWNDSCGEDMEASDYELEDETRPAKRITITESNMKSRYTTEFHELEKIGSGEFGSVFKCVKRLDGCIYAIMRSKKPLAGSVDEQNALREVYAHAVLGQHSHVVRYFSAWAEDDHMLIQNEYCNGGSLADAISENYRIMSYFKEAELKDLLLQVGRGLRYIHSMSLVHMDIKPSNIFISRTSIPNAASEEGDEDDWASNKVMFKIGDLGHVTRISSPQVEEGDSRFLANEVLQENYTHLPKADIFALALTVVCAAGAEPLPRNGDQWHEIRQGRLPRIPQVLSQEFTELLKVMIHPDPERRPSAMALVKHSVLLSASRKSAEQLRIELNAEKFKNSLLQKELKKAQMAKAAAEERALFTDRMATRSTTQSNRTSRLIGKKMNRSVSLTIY
APP 5'UTR act – activates APP 5'UTR luciferase reporter | SH-SY5Y APP 5'UTR luciferase reporter, luminescence; zero percent = DMSO vehicle wells | activation, % at 2 µM | 1% of 190,000 active | AID 1276;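 active = activation above a set limit, based on mean plus 3 SD of controls, cut at about 140% in these data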
p97 ATPase inh – human p97 ATPase inhibition. recombinant p97 ATPase, Kinase-Glo ATP luminescence, 3 h. inhibition, % at 8 µM. 0.42% of 220,000 active; in the data active = inhibition above about 15%
p97 confirm – confirmation of human p97 ATPase inhibitors; recombinant p97 ATPase, Kinase-Glo ATP luminescence; shares compounds with p97 ATPase inh; 44% of 760 active; inhibition, % at 8 µM;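 active = percent inhibition of p97 ATPase above a set limit, the primary screen's mean plus 3 SD, cut at about 15% in these data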
Large screens that a line does not name were inactive (follow-up assays come after a bar, where shown).

Cc1ccc2[nH]c(=O)c(CN(CCCN(C)C)C(=O)Nc3ccc(F)cc3)cc2c1	p97 ATPase inh 16 | p97 confirm inactive
CSc1nc(N)nc(-c2cccs2)c1C#N	none
N=c1c(C(=O)NCc2ccccc2)cc2c(=O)n3ccccc3nc2n1Cc1ccco1	NF-kB expr up 12, p97 ATPase inh 23 | p97 confirm inactive
CCOC(=O)/C(C#N)=C\C1=C(N2CCOCC2)CC(C)(C)OC1	none
COCCCNC(=S)N(Cc1cccnc1)Cc1ccc(OC)c(OC)c1	none
CC(C)(C)C(=O)Nc1sc(-c2ccccc2)cc1C(=O)O	p97 ATPase inh 17.7 (no result: STAT1 act, NF-kB expr up, APP 5'UTR act) | p97 confirm inactive
Cc1cc(C)c(/C=N/n2c(C)cc(C)c(C#N)c2=O)c(C)c1	none
COC(=O)CN1C(=O)N/C(=C/c2ccccc2OC)C1=O	none
COc1ccc(NC(=O)c2cc(SC)ccc2Cl)cc1	p97 ATPase inh 16 | p97 confirm inactive
CC(C)Cc1nn2c(N)c(/C=C3\C=Nc4ccccc43)c(=O)nc2s1	p97 ATPase inh 16.3 | p97 confirm inactive
COC(=O)c1cnn(-c2ccc(F)cc2F)c1/C=N/NC(N)=S	none (no result: STAT1 act, NF-kB expr up, APP 5'UTR act)
O=C(O)CCCn1cc(NC(=O)COc2ccc([N+](=O)[O-])cc2)cn1	none
Cc1cccc(OCCCC(=O)Nc2ccc(Br)cc2)c1	none
C[N+](C)(CC#N)C/C=C\c1ccccc1	p97 ATPase inh 17 | p97 confirm inactive
Cc1cccc(C)c1N=Cc1c(C(F)(F)F)[nH][nH]c1=O	none
COC(=O)c1c(-c2ccccc2)csc1N1C(=O)Nc2ccccc2N1O	p97 ATPase inh 15 | p97 confirm 23
COc1ccc(-c2nc(-c3cccs3)c(-c3cccs3)[nH]2)cc1O	p97 ATPase inh 15 | p97 confirm 26
CC12CCC(C(=O)Nc3ccccc3Cl)(C(Br)C1=O)C2(C)C (centres undefined)	none
O=C(NCCCO)Nc1ccc2nc(-c3ccco3)c(-c3ccco3)nc2c1	p97 ATPase inh 25.4 | p97 confirm 22.5
O=C(Nc1ccccc1)N1CCc2ccccc2C1	none (no result: Mdm2 ligase inh)
CN=C(C)/C(C(=O)OC)=C(/O)c1ccc(Cl)cc1Cl	none (no result: STAT1 act, NF-kB expr up, APP 5'UTR act)
COC(=O)c1sc(-c2ccccc2)cc1NC(C)=O	none
CCOc1ccc(Br)cc1S(=O)(=O)N1CCC(C(N)=O)CC1	p97 ATPase inh 15 | p97 confirm inactive
O=C(CCC(=O)c1ccc(F)cc1)Nc1cccc(S(=O)(=O)Nc2cccc(Cl)c2)c1	none
O=c1[nH]c(N/N=C/c2ccccc2Br)nnc1-c1ccccc1	none
Cc1c(C(=O)OCC(=O)Nc2ccc(S(N)(=O)=O)cc2)oc2c1ccc1ccccc12	p97 ATPase inh 16 (no result: Mdm2 ligase inh, NF-kB expr up) | p97 confirm inactive
O=c1cc(CN2CCN(C/C=C/c3ccccc3)CC2)c2cc(O)c(-c3ccccc3)cc2o1	none
Cc1ccc(Oc2ccc(Oc3ccc(C)cc3)nn2)cc1	none
NC(=S)NC(=O)/C=C/c1ccccc1	none
Cc1ccc(C)c(SCC(=O)OC/C(O)=C(\C#N)c2nc3ccccc3[nH]2)c1	p97 ATPase inh 18 | p97 confirm 40
COc1cc(/C=C/c2ccc3c(Br)cc(Br)c(O)c3n2)ccc1O	p97 ATPase inh 18 (no result: STAT1 act, NF-kB expr up, APP 5'UTR act) | p97 confirm 15
Cc1oc2c(c1C(=O)O)C(=O)c1ccccc1C2=O	none
COc1cc(C2NC(=O)NC(c3ccccc3)=C2C(C)=O)cc(Cl)c1OCC(=O)O (centres undefined)	none
CCc1cccc(NC(=O)C2CCCN(S(=O)(=O)c3c(C)[nH]c(=O)[nH]c3=O)C2)c1 (centres undefined)	p97 ATPase inh 23 | p97 confirm inactive
CC1(C)Cn2c(nc(=O)c3c2NCN(CCc2ccccc2)C3)S1	none
Cc1ccc2nsnc2c1NS(=O)(=O)c1c(C)ccc2nsnc12	none
CCOC(=O)C(C)Oc1cccc2c(=O)n(CC(=O)Nc3ccc4c(c3)OCCO4)ccc12 (centres undefined)	p97 ATPase inh 35 | p97 confirm inactive
Cc1ccccc1Oc1nc2c(C)cccn2c(=O)c1/C=C(\C#N)C(=O)NC1CCS(=O)(=O)C1 (centres undefined)	p97 ATPase inh 15.4 (no result: STAT1 act, NF-kB expr up, APP 5'UTR act) | p97 confirm inactive
CCCC(C(=O)NC1CCCC1)N(CCCN1CCOCC1)C(=O)c1snc(C(N)=O)c1N (centres undefined)	p97 ATPase inh 16 | p97 confirm inactive
O=c1[nH]c2ccccc2nc1/C=C(\O)C1CC1	none
O=C(Nc1cnn(Cc2ccc(Cl)cc2)c1)c1ccc([N+](=O)[O-])cc1	none
CCOC(=O)Cc1csc(N/C(=N/S(=O)(=O)c2cc(Br)ccc2OCC)c2ccccc2)n1	none
O=C(C[n+]1cnn(CC(=O)c2ccc(Cl)cc2Cl)c1)c1ccc([N+](=O)[O-])cc1	p97 ATPase inh 17 | p97 confirm inactive
CCC(CC)c1nn2c(N)c(/C=C3\C(C)=Nc4ccccc43)c(=O)nc2s1	p97 ATPase inh 23.9 (no result: STAT1 act, NF-kB expr up, APP 5'UTR act) | p97 confirm 24.6
COc1ccc2c(c1)c(/C=N/Nc1nc3ccccc3[nH]1)c(C)n2C	p97 ATPase inh 33 (no result: STAT1 act, NF-kB expr up, APP 5'UTR act) | p97 confirm inactive
CC(=O)Nc1cc2c(ccc3ccccc32)oc1=O	none
COc1ccc(C2(c3ccc(O)cc3O)CC(c3ccccc3Cl)NC(=S)N2)cc1 (centres undefined)	none
O=C(N/N=C/c1cccs1)c1cc(-c2cccc3ccccc23)n[nH]1	p97 ATPase inh 16 | p97 confirm 27
Cc1ccc(S(=O)(=O)Nc2nc3c(s2)C(=O)CC(C)(C)C3)cc1	p97 ATPase inh 16 | p97 confirm inactive
Cc1cc(C)c2c(=O)[nH]c(SCC(=O)c3ccc(C)c(C)c3)nc2n1	none
CN(C(=S)Nc1cccnc1)c1ccc(O)cc1	p97 ATPase inh 18 | p97 confirm inactive
Cc1ccsc1C=Nc1ccc(O)cc1	p97 ATPase inh 25 | p97 confirm inactive
O=C(NN1C(=O)/C(=C/C=C/c2ccco2)SC1=S)c1ccncc1	p97 ATPase inh 40 (no result: STAT1 act, NF-kB expr up, APP 5'UTR act) | p97 confirm inactive
N=c1c(C(=O)NCc2ccco2)cc2c(=O)n3ccccc3nc2n1Cc1ccccc1	none
CC(C)N(CC(N)=O)C(=O)Cc1coc2cc3c(cc12)CCC3	p97 ATPase inh 26 | p97 confirm inactive
O=C(O)c1cccc(NC2=Nc3cccc4cccc2c34)c1	p97 ATPase inh 16 (no result: STAT1 act, NF-kB expr up, APP 5'UTR act) | p97 confirm inactive
